From ChEMBL document CHEMBL1152481, “Synthesis of 2-(4-substitutedmethylpiperazin-1-yl)-N-(3,4-dihydro-3-oxo-2H-benzo[b][1,4]oxazin-7-yl)acetamides and their positive inotropic evaluation” (2009)
Active and inactive are the calls of the source. The calls are words filed in the database; no cut-off is given here.

How the values were obtained:
[1] = Positive inotropic activity in perfused rabbit left atrium assessed as increase in stroke volume at 10 uM; format: functional, Oryctolagus cuniculus, Cardiac atrium
In short: (§1)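 Field-stimulated at a fixed 1.5 Hz, 60 min stabilization. Single dose, DMSO-dissolved and buffer-diluted, applied after a control circulation; 12-min circulations. Stroke volume read from the cannula water column at end diastole every 2 min, reported as mean % increase.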

[2] = species: Oryctolagus cuniculus; experiment: Positive inotropic activity in perfused rabbit left atrium assessed as increase in stroke volume at 10 uM/L; format: functional, tissue-based; conditions: Cardiac atrium, TDE = time-dependent effect; in short: as §1
[3] = Chronotropic effect in perfused rabbit left atrium assessed as heart rate at 10 uM by electrocardiogram analysis (Rvb= 152.20 +/- 0.42 Hz); format: functional, Oryctolagus cuniculus, Cardiac atrium
[4] = species: Oryctolagus cuniculus; experiment: Negative inotropic activity in perfused rabbit left atrium assessed as stroke volume at 10 uM; format: functional, tissue-based; conditions: Cardiac atrium; in short: as §1
[5] = Chronotropic effect in perfused rabbit left atrium assessed as heart rate at 10 uM by electrocardiogram analysis (Rvb= 146.80 +/- 0.09 Hz); format: functional, Oryctolagus cuniculus, Cardiac atrium

SMILES	Activity [1] [%]	Activity [4]	other results
Cc1ccc(CN2CCN(CC(=O)Nc3ccc4c(c3)OCC(=O)N4)CC2)cc1	5.09	–	Activity [2]: tde; Activity [3]: 142.2 Hz
O=C(CN1CCN(Cc2c(Cl)cccc2Cl)CC1)Nc1ccc2c(c1)OCC(=O)N2	–	Active	–
COc1cccc(CN2CCN(CC(=O)Nc3ccc4c(c3)OCC(=O)N4)CC2)c1	3.23	–	–
O=C(CN1CCN(Cc2ccccc2Br)CC1)Nc1ccc2c(c1)OCC(=O)N2	1.43	–	–
O=C(CN1CCN(Cc2ccc3c(c2)OCO3)CC1)Nc1ccc2c(c1)OCC(=O)N2	–	Active	–
O=C(CN1CCN(Cc2ccc3cc(OCc4ccccc4)ccc3c2)CC1)Nc1ccc2c(c1)OCC(=O)N2	–	Active	–
O=C(CN1CCN(Cc2cccc(Cl)c2)CC1)Nc1ccc2c(c1)OCC(=O)N2	–	Active	–
O=C(CN1CCN(Cc2ccc3cc(OCc4cccc(Cl)c4)ccc3c2)CC1)Nc1ccc2c(c1)OCC(=O)N2	–	Active	–
O=C(CN1CCN(Cc2ccccc2)CC1)Nc1ccc2c(c1)OCC(=O)N2	–	Active	–
COc1ccc(COc2ccc3cc(CN4CCN(CC(=O)Nc5ccc6c(c5)OCC(=O)N6)CC4)ccc3c2)cc1	–	Active	–
O=C(CN1CCN(Cc2ccc(Cl)cc2)CC1)Nc1ccc2c(c1)OCC(=O)N2	–	Active	–
Cc1[nH]c(=O)c(C#N)cc1-c1ccncc1 [MILRINONE]	1.67	–	–
Cc1ccc(COc2ccc3cc(CN4CCN(CC(=O)Nc5ccc6c(c5)OCC(=O)N6)CC4)ccc3c2)cc1	–	Active	–
O=C(CN1CCN(Cc2ccc(F)cc2)CC1)Nc1ccc2c(c1)OCC(=O)N2	–	Active	–
O=C(CN1CCN(Cc2ccccc2F)CC1)Nc1ccc2c(c1)OCC(=O)N2	4.29	–	Activity [5]: 139.1 Hz; Activity [2]: tde
COc1ccc(CN2CCN(CC(=O)Nc3ccc4c(c3)OCC(=O)N4)CC2)cc1	–	Active	–
